This is a sample that favours compounds with a hit; in the whole collection about 1.8% have one here.
697 NFkB inh: inhibitors of the PMA/ionomycin-induced NF-kB reporter in 697 B cells; inhibition, % at 4 µM; 697 B-cell NF-kB luciferase reporter, 16 h; 330,000 tested, 0.33% active; in the data active = inhibition above about 35%
Gli-Sufu block: Gli-Sufu pathway antagonism | Sufu-KO-LIGHT fibroblasts, Gli luciferase reporter luminescence | inhibition, % at 5 µM | 340,000 tested, 0.74% active | AID 588413;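 active = inhibition above about 55%, limit read from the data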
NR2E3 ag-1: human photoreceptor-specific nuclear receptor agonism. CHO-S Gal4-NCOR/VP16-NR2E3 two-hybrid, luciferase. inhibition of corepressor binding, % at 3.98 µM. 360,000 tested, 0.35% active. AID 602229;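 active = inhibition above the mean of all tested compounds plus 3 SD, cut at about 70% in these data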;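 also: higher means lower luciferase signal from less NR2E3 corepressor binding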
NR2E3 ag-2: agonists of human nuclear receptor NR2E3 | Q9Y5X4 | GST-NR2E3/biotin-RetCOR TR-FRET, 1536-well | inhibition of corepressor binding, % at 4.78 µM | 320,000 tested, 0.12% active;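 active = percent inhibition above the cutoff of mean plus 3 SD of all tested compounds, set per screening campaign, cut at about 20% in these data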
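system = GST-tagged NR2E3 plus biotinylated RetCOR corepressor | input = 1.35 nM GST-NR2E3 | also added = 7 nM biotin-RetCOR | schedule = 5 h incubation at 4 °C | measured by = TR-FRET with europium anti-GST and streptavidin-D2, 340 nm excitation | read-out = percent loss of FRET ratio relative to control wells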
Jurkat NFkB inh: inhibitors of the PMA/ionomycin-induced NF-kB reporter in Jurkat cells | PMA/ionomycin-induced NF-kB luciferase reporter, luminescence | inhibition, % at 4 µM | 330,000 tested, 0.53% active | AID 435003; in the data active = inhibition above about 50%
GalR3 antag: antagonists of human GalR3; inhibition, % at 3 µM; 360,000 tested, 0.44% active; HEK293 GalR3-CNG cAMP membrane potential fluorescence; galR3 body fused to GalR1 C-terminus; O60755;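 active = inhibition above the screen-wide average plus 3 SD, cut at about 13% in these data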;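 also: forskolin and galanin both at EC90 stimulate the cells; cAMP rise reported by CNG channel membrane potential dye signal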
Target sequence (O60755 1-299 limits assumed): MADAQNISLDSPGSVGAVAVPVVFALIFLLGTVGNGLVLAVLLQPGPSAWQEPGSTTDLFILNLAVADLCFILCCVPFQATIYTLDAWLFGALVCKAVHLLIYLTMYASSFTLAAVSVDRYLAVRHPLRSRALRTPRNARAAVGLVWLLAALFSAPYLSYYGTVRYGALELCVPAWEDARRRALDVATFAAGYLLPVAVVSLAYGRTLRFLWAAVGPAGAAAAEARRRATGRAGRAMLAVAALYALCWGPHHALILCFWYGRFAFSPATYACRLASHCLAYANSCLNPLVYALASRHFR
A number is an active result; . = inactive; / = not tested or not shown.

SMILES | 697 NFkB inh | Gli-Sufu block | NR2E3 ag-1 | NR2E3 ag-2 | Jurkat NFkB inh | GalR3 antag
COCCNC(=O)c1c(N)[nH]c(C(=O)c2ccc(Br)cc2)c1-c1ccc(Br)cc1 | / | / | / | / | / | .
COc1cc(/C=C/c2onc(C)c2[N+](=O)[O-])cc(OC)c1OC | . | . | . | . | . | .
CC[n+]1ccc(/C=C/c2ccc(N(C)C)cc2)c2ccccc21 | / | 87 | . | / | / | .
COCCn1c(C)cc(C(=O)CSc2ccc(NC(C)=O)cc2)c1C | . | . | . | . | . | .
CC[C@]12c3[nH]c4cc(CCC(=O)N(C)C)ccc4c3CCN1C(=O)[C@@H](CC(=O)NCc1cccc(C(F)(F)F)c1)C[C@@H]2C(=O)N1CCN(C(=O)c2ccco2)CC1 | . | . | . | / | / | .
CCC(CO)[n+]1c(C)cc(/C=C2\Sc3ccccc3N2Cc2ccccc2)cc1C (configuration not stated) | / | 87 | . | . | / | .
C=CCNC(=S)N(C)[C@H]1C[C@H]2c3cc(-c4ccccc4C)ccc3CCN2C[C@H]1[C@H](C)O | / | / | / | / | / | .
CC(=O)N1CCCc2cc(S(=O)(=O)N3CCCC(C(=O)NCc4ccc(C)cc4)C3)ccc21 (configuration not stated) | . | . | . | . | . | .
Cc1nc2scc(C)n2c(=O)c1S(=O)(=O)Nc1ccc(N2CCOCC2)c(Cl)c1 | . | 71 | . | . | . | .
CCOC(=O)C1=CCN(S(=O)(=O)c2cccc(Cl)c2)C1c1ccc(Cl)c(Cl)c1 (configuration not stated) | / | / | / | / | / | .
Cc1cc(C)c2cc(CN(Cc3ccco3)C(=O)NCc3ccccc3)c(=O)[nH]c2c1 | . | . | . | . | . | 14
CNC(=O)c1cccc(NC(=O)C(C)c2ccc3cc(OC)ccc3c2)c1 (configuration not stated) | . | . | . | . | . | .
CN1CCCc2cc3c(C(F)(F)F)cc(=O)oc3nc21 | . | 96 | . | . | . | .
Cc1n(Cc2ccccc2)c2cc([N+](=O)[O-])ccc2[n+]1Cc1ccccc1 | . | . | . | . | . | .
CN(C)c1ccc(/C=C/c2cc[n+](C)cc2)cc1 | . | 70 | . | . | . | .
COc1ccc(NC(=O)COc2ccccc2Cl)cc1S(=O)(=O)N1CCCCC1 | . | . | . | / | . | .
CSc1ccc(CN(C)C(=O)c2cccc(S(=O)(=O)N3CCN(Cc4ccccc4)CC3)c2)cc1 | . | . | 71 | . | . | .
COC(=O)[C@]12C[C@H](CC(=O)NCCCCc3ccccc3)C(=O)N(Cc3ccccc3)C1=C[C@H](C(C)(C)C)O[C@@H]2C | / | / | / | / | / | .
Cc1sccc1C1C(C#N)=C(N)SC(N)=C1C#N | . | / | / | 36 | . | /
COc1ccccc1NC(=O)CSCC(=O)N1c2ccccc2CCc2ccccc21 | . | . | . | . | . | .
O=C(Nc1ccccc1)c1ccc(-c2ccc(Br)cc2)o1 | . | . | . | . | . | .
COC(=O)CCC/C=C1/SCC(NC(=O)c2ccccc2)C1=O (configuration not stated) | . | . | . | . | . | 13
CCCOc1ccc(C2C(C(=O)c3cc4ccccc4o3)=C(O)C(=O)N2c2cc(C)on2)cc1OC (configuration not stated) | . | . | . | . | . | .
CCCCCCCCCCOC(=O)Cn1c(COc2ccccc2)[n+](C)c2ccccc21 | . | 62 | . | . | . | .
CN(C)c1ccc(C=c2c3cc([N+](=O)[O-])ccc3n3c2cc(-c2ccccc2)[n+]3C)cc1 | / | 81 | . | / | / | .
SMILES | 697 NFkB inh | Gli-Sufu block | NR2E3 ag-1 | NR2E3 ag-2 | Jurkat NFkB inh | GalR3 antag
CC(CCC(C)C(C)(C)C)[C@@H]1CC[C@H]2C3C[C@H](OS(O)(=S)=S)[C@H]4C[C@H](OS(O)(=S)=S)[C@@H](OS(O)(=S)=S)C[C@]4(C)[C@H]3CC[C@]12C (some centres not stated) (tested in a mixture with another compound) | . | . | 75 | / | . | /
Cc1ccc(C(C)C)c(OCc2ccc(C(=O)N/N=C/c3ccc(O)cc3O)cc2)c1 | / | . | . | . | / | 23
C(=C\c1ccccc1)/CN1CCN(c2ncnc3c2oc2ccccc23)CC1 | . | . | 98 | . | . | .
N#CC(c1ccc(Cl)cc1)c1ccc2c(C(F)(F)F)cc(C(F)(F)F)nc2n1 (configuration not stated) | . | 92 | . | . | . | 36
COc1ccc(-n2nc3c(N4CCC(C(=O)NCc5cccc(C)c5)CC4)nnc(C)c3c2C)cc1 | . | 74 | . | . | . | .
Cc1cc2c(c(=O)o1)[C@@]1(C(=O)Nc3ccccc31)C1=C(CCCC1=O)O2 | / | / | / | / | / | .
CN(C)c1ccc(C=c2c3ccccc3n3c2cc(-c2ccc(Cl)cc2)[n+]3C)cc1 | / | 83 | . | / | / | .
Cn1c2c(c(=O)n(C)c1=O)C(c1ccc(C(F)(F)F)cc1)CC(=O)N2 (configuration not stated) | . | . | . | . | . | .
CN(C)CCCNc1ccc(-c2cc(Nc3cccc(Cl)c3)ncn2)cn1 | . | . | . | . | . | .
CC(=NNC(=S)N1CC2CCC(CC2)C1)c1ccncn1 | / | 85 | . | / | / | .
CCOC(=O)c1sc(NC(=O)c2cc(-c3ccc(C)cc3)nc3ccccc23)c(C#N)c1C | . | . | . | . | . | .
CCCCCCCCCCOC(=O)Cn1c(COc2ccccc2C)[n+](C)c2ccccc21 | . | 85 | . | . | . | /
Cc1ccc(C(=O)C2=C(O)C(=O)N(Cc3cccnc3)C2c2cccc([N+](=O)[O-])c2)o1 (configuration not stated) | . | . | . | . | . | .
Cc1ccc(/C=C/C(=O)c2c(C)nc3ccccn23)cc1 | . | . | . | . | . | .
O=C(Nc1ccc(Cl)cc1)c1ccc2c(c1)OCO2 | . | . | . | . | . | .
O=C(NCCc1ccc(F)cc1)Nc1ccc([N+](=O)[O-])cc1 | . | . | . | / | . | .
FC(F)(F)c1cc(Cl)c2nc(-c3ccco3)c(Cc3ccccc3C(F)(F)F)n2c1 | / | / | . | / | / | 21
CCc1cc2c(=O)[nH]c(-c3ccccn3)nc2s1 | . | 58 | . | . | . | .
CC(C)NS(=O)(=O)c1cccc2nsnc12 | . | . | . | . | . | 14
CCc1ccc(Nc2n[n+](-c3ccccc3)c(-c3cccc(C)c3)s2)cc1 | . | 70 | . | . | . | .
O=c1c2c(n3nnnc3n1-c1ccccc1)-c1ccccc1CC21CCCC1 | . | . | . | . | . | 14
CCCCCCCCCCOC(=O)Cn1c(COc2ccc(OC)cc2)[n+](C)c2ccccc21 | . | 76 | . | . | . | /
CCCCOc1ccc(Br)cc1CSC(=N)N | / | 65 | . | / | / | 23
C[C@@H]1CCCCO[C@@H](CN(C)C(=O)CCC(F)(F)F)[C@@H](C)CN([C@H](C)CO)C(=O)c2cc(NS(=O)(=O)c3cccs3)ccc2O1 | / | / | / | / | / | .
CCCCCCCCCCOC(=O)Cn1c(COc2ccc(Cl)cc2)[n+](C)c2ccccc21 | . | 68 | . | . | . | .
CCOC(=O)C1CCCN(C(=O)c2ccc(S(=O)(=O)Nc3ccccc3OC)cc2)C1 (configuration not stated) | . | . | . | . | . | .
CSCCC(NC(=O)OCc1ccccc1)C(=O)NC(Cc1c[nH]c2ccccc12)C(=O)O (configuration not stated) | / | / | / | / | / | .
